Measured values reported in ChEMBL document CHEMBL4190170, “Improved Antiviral Activity of a Polyamide Against High-Risk Human Papillomavirus Via N-Terminal Guanidinium Substitution” (Medchemcomm, 2016).
The source made the active and inactive calls. The rule behind the calls is not given here.

What was measured:
Human papillomavirus [1] = assay: Antiviral activity against HPV 16 infected in mouse 3T3 cells assessed as decrease in viral DNA after 48 hrs by qRT-PCR analysis; type: functional, organism-based, Human papillomavirus 16; conditions: NIH3T3, 48 h
In short: (§1)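 Assays run side by side over a range of polyamide concentrations for two days. Pseudo IC50 and IC90 are the polyamide concentrations that give a 50% or 90% drop in viral DNA.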

Human papillomavirus [2] = assay: Antiviral activity against HPV 18 infected in mouse 3T3 cells assessed as decrease in viral DNA after 48 hrs by qRT-PCR analysis; type: functional, organism-based, human papillomavirus 18; conditions: NIH3T3, 48 h; in short: as §1
Human papillomavirus [3] = assay: Antiviral activity against HPV 31 infected in mouse 3T3 cells assessed as decrease in viral DNA after 48 hrs by qRT-PCR analysis; type: functional, organism-based, Human papillomavirus type 31; conditions: NIH3T3, 48 h; in short: as §1
[4] = (§2) Binding affinity to HPV 18 CCTGG TATTAGTCAT TTTCC LCR DNA (7606 to 7615 nucleotides) after 4 hrs by DNase I footprinting assay; set-up: species or system human papillomavirus 18
In short: (§3)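 Kd values derived from DNase I footprinting of HPV18 LCR DNA, each run at least in triplicate. Sites are read as the polyamide binding block flanked by 5 nt on each side.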

human papillomavirus 18 [5] = assay: as §2; in short: as §3
[6] = Binding affinity to HPV 18 ACATA TTTTGAACAA TTGGC LCR DNA (7559 to 7568 nucleotides) after 4 hrs by DNase I footprinting assay; set-up: species or system human papillomavirus 18; in short: as §3
[7] = Binding affinity to HPV 18 CTTTGGCGCATATAA GGCGC LCR DNA (7585 to 7594 nucleotides) after 4 hrs by DNase I footprinting assay; set-up: species or system human papillomavirus 18; in short: as §3
human papillomavirus 18 [8] = assay: Binding affinity to HPV 18 5'-TAGTCATTTT-3' LCR DNA (7609 to 7618 nucleotides) after 4 hrs by DNase I footprinting assay; in short: as §3
human papillomavirus 18 [9] = assay: Binding affinity to HPV 18 CCT GGT ATTAG TCATT TTCCTG TCCAGGT LCR DNA (7619 to 7626 nucleotide) at 5 nM after 4 hrs by DNase I footprinting assay; in short: as §3
human papillomavirus 18 [10] = assay: Binding affinity to (7619 nucleotide) of HPV 18 CCT GGT ATTAG TCATT TTCCTG TCCAGGT LCR DNA at 5 nM after 4 hrs by DNase I footprinting assay; in short: as §3
human papillomavirus 18 [11] = assay: Binding affinity to HPV 18 CCT GG TATTAGTCATTTTCCTG TCCA G GT LCR DNA (7606 to 7615 nucleotide) at 50 nM after 4 hrs by DNase I footprinting assay; in short: as §3

| Structure (SMILES) | IC50 (Human papillomavirus [1]) | IC90 (Human papillomavirus [1]) | IC50 (Human papillomavirus [2]) | IC90 (Human papillomavirus [2]) | IC50 (Human papillomavirus [3]) | IC90 (Human papillomavirus [3]) | Kd [4] | Activity (human papillomavirus 18 [5]) | Kd [6] | Kd [7] | Activity (human papillomavirus 18 [8]) | Activity (human papillomavirus 18 [9]) | Activity (human papillomavirus 18 [10]) | Activity (human papillomavirus 18 [11]) |
| --- | --- | --- | --- | --- | --- | --- | --- | --- | --- | --- | --- | --- | --- | --- |
| CN(CCCN)CCCNC(=O)CCNC(=O)c1cc(NC(=O)c2cc(NC(=O)c3cc(NC(=O)c4cc(NC(=O)CCNC(=O)c5cc(NC(=O)c6cc(NC(=O)CCCNC(=O)c7cc(NC(=O)c8cc(NC(=O)c9cc(NC(=O)CCNC(=O)c%10cc(NC(=O)c%11cc(NC(=O)c%12nc(N=C(N)N)cn%12C)cn%11C)cn%10C)cn9C)cn8C)cn7C)cn6C)cn5C)cn4C)cn3C)cn2C)cn1C | 100 nM | 380 nM | 200 nM | 900 nM | 140 nM | 800 nM | 1 nM | Active | 1 nM | 2.2 nM | Active | Active | – | – |
| CN(CCCN)CCCNC(=O)CCNC(=O)c1cc(NC(=O)c2cc(NC(=O)c3cc(NC(=O)c4cc(NC(=O)CCNC(=O)c5cc(NC(=O)c6cc(NC(=O)CCCNC(=O)c7cc(NC(=O)c8cc(NC(=O)c9cc(NC(=O)CCNC(=O)c%10cc(NC(=O)c%11cc(NC(=O)c%12nc(N=C(N(C)C)N(C)C)cn%12C)cn%11C)cn%10C)cn9C)cn8C)cn7C)cn6C)cn5C)cn4C)cn3C)cn2C)cn1C | 300 nM | > 10000 nM | 200 nM | > 10000 nM | 130 nM | 900 nM | 1.2 nM | Active | 1.1 nM | 3.2 nM | – | – | inactive | Active |
| CN(CCCN)CCCNC(=O)CCNC(=O)c1cc(NC(=O)c2cc(NC(=O)c3cc(NC(=O)c4cc(NC(=O)CCNC(=O)c5cc(NC(=O)c6cc(NC(=O)CCCNC(=O)c7cc(NC(=O)c8cc(NC(=O)c9cc(NC(=O)CCNC(=O)c%10cc(NC(=O)c%11cc(NC(=O)c%12nccn%12C)cn%11C)cn%10C)cn9C)cn8C)cn7C)cn6C)cn5C)cn4C)cn3C)cn2C)cn1C | 100 nM | 1100 nM | 700 nM | > 10000 nM | 100 nM | 1000 nM | 0.9 nM | Active | 0.9 nM | 2.7 nM | Active | – | – | – |
| CN(CCCN)CCCNC(=O)CCNC(=O)c1cc(NC(=O)c2cc(NC(=O)c3cc(NC(=O)CCNC(=O)c4cc(NC(=O)c5cc(NC(=O)c6cc(NC(=O)CCNC(=O)c7cc(NC(=O)c8cc(NC(=O)CCNC(=O)c9cc(NC(=O)c%10cc(NC(=O)CCCNC(=O)c%11cc(NC(=O)c%12cc(NC(=O)c%13cc(NC(=O)CCNC(=O)c%14cc(NC(=O)c%15cc(NC(=O)c%16nccn%16C)cn%15C)cn%14C)cn%13C)cn%12C)cn%11C)cn%10C)cn9C)cn8C)cn7C)n(C)c6)n(C)c5)n(C)c4)n(C)c3)n(C)c2)n(C)c1 | 36 nM | 350 nM | 56 nM | 1500 nM | 30 nM | 510 nM | – | – | – | – | – | – | – | – |
